# Measured values taken from ChEMBL document CHEMBL4689842, “EUbOPEN Chemogenomics Library wave 1” (2021).
# System: HEK-293T
# Assay: Multiplex assay against HEK293T;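 as to Population Tubulin-Different-Phenotype (%): share of the cells with healthy nuclei that show this phenotype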
# Type: toxicity, cell-based
# Conditions: human
# Procedure, shortened: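 Per cents of healthy-nucleus cells form the tubulin, mitochondrial-mass and membrane-permeability phenotype values. Live cells were stained at seeding with Hoechst33342, BioTracker Green Microtubule Cytoskeleton Dye, MitoTracker Red and Annexin V Alexa Fluor 680. After compound addition they were imaged on a CQ1 microscope at 37°C and 5% CO2, and CellPathfinder machine-learning gating split them into Hoechst high-intensity objects or normal cells, normal cells into healthy, pyknosed or fragmented nuclei, and pyknosed cells into mitotic or apoptotic.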
# [1] = 12 h, 1 µM, compound concentration 1 uM, replicate 1
# [2] = 12 h, 1 µM, compound concentration 1 uM, replicate 2
# [3] = 12 h, 10 µM, compound concentration 10 uM, replicate 1
# [4] = 12 h, 10 µM, compound concentration 10 uM, replicate 2
# [5] = 24 h, 1 µM, compound concentration 1 uM, replicate 1
# [6] = 24 h, 1 µM, compound concentration 1 uM, replicate 2
# [7] = 24 h, 10 µM, compound concentration 10 uM, replicate 1
# [8] = 24 h, 10 µM, compound concentration 10 uM, replicate 2
# [9] = 48 h, 1 µM, compound concentration 1 uM, replicate 1
# [10] = 48 h, 1 µM, compound concentration 1 uM, replicate 2
# [11] = 48 h, 10 µM, compound concentration 10 uM, replicate 1
# [12] = 48 h, 10 µM, compound concentration 10 uM, replicate 2
compound,measurement,setting,value
CN1CCCC(n2nc(Cc3ccc(Cl)cc3)c3ccccc3c2=O)CC1.Cl (stereo not given) [AZELASTINE HYDROCHLORIDE],Population Apoptotic (%),[1],50%
same,Population Fragmented Nuclei (%),[1],8%
same,Population Healthy Nuclei (%),[1],42%
same,Population Hoechst High Intensity Objects (%),[1],9%
same,Population Membrane Permeable-Phenotype (%),[1],3%
same,Population Mitochondria Different-Phenotype (%),[1],94%
same,Population Mitotic Cells (%),[1],49%
same,Population Normal (%),[1],90%
same,Population Pyknosed Nuclei (%),[1],50%
same,Population Tubulin-Different-Phenotype (%),[1],84%
same,Total Cell Count,[1],333
same,Population Apoptotic (%),[2],40%
same,Population Fragmented Nuclei (%),[2],6%
same,Population Healthy Nuclei (%),[2],24%
same,Population Hoechst High Intensity Objects (%),[2],5%
same,Population Membrane Permeable-Phenotype (%),[2],4%
same,Population Mitochondria Different-Phenotype (%),[2],61%
same,Population Mitotic Cells (%),[2],59%
same,Population Normal (%),[2],94%
same,Population Pyknosed Nuclei (%),[2],69%
same,Population Tubulin-Different-Phenotype (%),[2],68%
same,Total Cell Count,[2],190
same,Population Apoptotic (%),[3],82%
same,Population Fragmented Nuclei (%),[3],11%
same,Population Healthy Nuclei (%),[3],16%
same,Population Hoechst High Intensity Objects (%),[3],19%
same,Population Membrane Permeable-Phenotype (%),[3],2%
same,Population Mitochondria Different-Phenotype (%),[3],100%
same,Population Mitotic Cells (%),[3],17%
same,Population Normal (%),[3],80%
same,Population Pyknosed Nuclei (%),[3],72%
same,Population Tubulin-Different-Phenotype (%),[3],78%
same,Total Cell Count,[3],289
same,Population Apoptotic (%),[4],89%
same,Population Fragmented Nuclei (%),[4],5%
same,Population Healthy Nuclei (%),[4],23%
same,Population Hoechst High Intensity Objects (%),[4],4%
same,Population Membrane Permeable-Phenotype (%),[4],3%
same,Population Mitochondria Different-Phenotype (%),[4],98%
same,Population Mitotic Cells (%),[4],10%
same,Population Normal (%),[4],95%
same,Population Pyknosed Nuclei (%),[4],70%
same,Population Tubulin-Different-Phenotype (%),[4],56%
same,Total Cell Count,[4],231
same,Population Apoptotic (%),[5],56%
same,Population Fragmented Nuclei (%),[5],8%
same,Population Healthy Nuclei (%),[5],37%
same,Population Hoechst High Intensity Objects (%),[5],11%
same,Population Membrane Permeable-Phenotype (%),[5],3%
same,Population Mitochondria Different-Phenotype (%),[5],92%
same,Population Mitotic Cells (%),[5],43%
same,Population Normal (%),[5],88%
same,Population Pyknosed Nuclei (%),[5],54%
same,Population Tubulin-Different-Phenotype (%),[5],83%
same,Total Cell Count,[5],353
same,Population Apoptotic (%),[6],50%
same,Population Fragmented Nuclei (%),[6],7%
same,Population Healthy Nuclei (%),[6],49%
same,Population Hoechst High Intensity Objects (%),[6],4%
same,Population Membrane Permeable-Phenotype (%),[6],5%
same,Population Mitochondria Different-Phenotype (%),[6],66%
same,Population Mitotic Cells (%),[6],50%
same,Population Normal (%),[6],95%
same,Population Pyknosed Nuclei (%),[6],43%
same,Population Tubulin-Different-Phenotype (%),[6],74%
same,Total Cell Count,[6],223
same,Population Apoptotic (%),[7],82%
same,Population Fragmented Nuclei (%),[7],13%
same,Population Healthy Nuclei (%),[7],13%
same,Population Hoechst High Intensity Objects (%),[7],19%
same,Population Membrane Permeable-Phenotype (%),[7],0%
same,Population Mitotic Cells (%),[7],17%
same,Population Normal (%),[7],80%
same,Population Pyknosed Nuclei (%),[7],72%
same,Population Tubulin-Different-Phenotype (%),[7],59%
same,Total Cell Count,[7],289
same,Population Apoptotic (%),[8],93%
same,Population Fragmented Nuclei (%),[8],8%
same,Population Healthy Nuclei (%),[8],33%
same,Population Hoechst High Intensity Objects (%),[8],7%
same,Population Membrane Permeable-Phenotype (%),[8],4%
same,Population Mitochondria Different-Phenotype (%),[8],100%
same,Population Mitotic Cells (%),[8],6%
same,Population Normal (%),[8],92%
same,Population Pyknosed Nuclei (%),[8],58%
same,Population Tubulin-Different-Phenotype (%),[8],38%
same,Total Cell Count,[8],230
same,Population Apoptotic (%),[9],49%
same,Population Fragmented Nuclei (%),[9],14%
same,Population Healthy Nuclei (%),[9],42%
same,Population Hoechst High Intensity Objects (%),[9],14%
same,Population Membrane Permeable-Phenotype (%),[9],3%
same,Population Mitochondria Different-Phenotype (%),[9],72%
same,Population Mitotic Cells (%),[9],50%
same,Population Normal (%),[9],85%
same,Population Pyknosed Nuclei (%),[9],42%
same,Population Tubulin-Different-Phenotype (%),[9],70%
same,Total Cell Count,[9],404
same,Population Apoptotic (%),[10],47%
same,Population Fragmented Nuclei (%),[10],7%
same,Population Healthy Nuclei (%),[10],65%
same,Population Hoechst High Intensity Objects (%),[10],5%
same,Population Membrane Permeable-Phenotype (%),[10],6%
same,Population Mitochondria Different-Phenotype (%),[10],48%
same,Population Mitotic Cells (%),[10],52%
same,Population Normal (%),[10],94%
same,Population Pyknosed Nuclei (%),[10],26%
same,Population Tubulin-Different-Phenotype (%),[10],71%
same,Total Cell Count,[10],324
same,Population Apoptotic (%),[11],79%
same,Population Fragmented Nuclei (%),[11],20%
same,Population Healthy Nuclei (%),[11],6%
same,Population Hoechst High Intensity Objects (%),[11],27%
same,Population Membrane Permeable-Phenotype (%),[11],0%
same,Population Mitochondria Different-Phenotype (%),[11],100%
same,Population Mitotic Cells (%),[11],20%
same,Population Normal (%),[11],72%
same,Population Pyknosed Nuclei (%),[11],73%
same,Population Tubulin-Different-Phenotype (%),[11],38%
same,Total Cell Count,[11],297
same,Population Apoptotic (%),[12],89%
same,Population Fragmented Nuclei (%),[12],8%
same,Population Healthy Nuclei (%),[12],57%
same,Population Hoechst High Intensity Objects (%),[12],18%
same,Population Mitochondria Different-Phenotype (%),[12],99%
same,Population Mitotic Cells (%),[12],10%
same,Population Normal (%),[12],81%
same,Population Pyknosed Nuclei (%),[12],34%
same,Population Tubulin-Different-Phenotype (%),[12],15%
same,Total Cell Count,[12],231
